Assay outcomes: PubChem BioAssay, several laboratories
Compounds with a hit are over-represented: about 2.2% of the library has one in this group of screens.
UBC9 SUMO inh: inhibitors of in vitro SUMOylation cascade, primary screen, biochemical, HTRF, uHTS. 290,000 compounds, 0.36% hits. SUMO-conjugating enzyme UBC9 (Homo sapiens), P63279. HTRF SUMOylation assay, SAE1/SAE2 + UBC9. inhibition, % at 35 µM; in the data active means inhibition above about 50%, passing the limit was not always enough
PAD4 inh: human PAD4 inhibitors, primary screen, biochemical, fluorescence polarization, 1536-well format | Protein-arginine deiminase type-4 (Homo sapiens), Q9UM07 | 330,000 compounds, 0.41% hits | recombinant PAD4, RCA probe fluorescence polarization | inhibition, % at 6.36 µM;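 active means percent inhibition above a cutoff equal to the mean of all tested compounds plus 3 SD, cut at about 15% in these data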;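 further: 0% = PAD4 with RCA probe and DMSO and 100% = probe without PAD4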
Target sequence (Q9UM07 whole entry, looked up): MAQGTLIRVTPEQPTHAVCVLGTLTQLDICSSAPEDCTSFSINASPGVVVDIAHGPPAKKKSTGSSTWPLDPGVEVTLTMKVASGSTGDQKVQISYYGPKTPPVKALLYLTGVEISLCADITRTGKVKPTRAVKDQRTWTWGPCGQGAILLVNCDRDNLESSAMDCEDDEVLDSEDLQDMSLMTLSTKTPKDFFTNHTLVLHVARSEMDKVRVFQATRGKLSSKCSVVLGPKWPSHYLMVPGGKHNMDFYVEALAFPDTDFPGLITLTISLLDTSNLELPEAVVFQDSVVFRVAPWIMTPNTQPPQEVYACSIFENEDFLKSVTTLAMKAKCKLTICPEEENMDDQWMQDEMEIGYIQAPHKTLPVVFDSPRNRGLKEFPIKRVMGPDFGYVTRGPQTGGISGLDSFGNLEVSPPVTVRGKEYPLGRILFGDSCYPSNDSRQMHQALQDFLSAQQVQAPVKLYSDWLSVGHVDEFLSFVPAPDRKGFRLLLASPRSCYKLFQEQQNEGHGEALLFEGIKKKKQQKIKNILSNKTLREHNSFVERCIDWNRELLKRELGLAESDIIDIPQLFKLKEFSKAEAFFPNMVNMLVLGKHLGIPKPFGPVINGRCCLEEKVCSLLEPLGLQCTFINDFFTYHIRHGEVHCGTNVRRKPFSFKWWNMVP
UBC13 inh: UBC13 polyubiquitin chain formation inhibitors, primary screen, biochemical, TR-FRET, uHTS; Ubiquitin-conjugating enzyme E2 N (Homo sapiens), P61088; inhibition, % at 20 µM; 330,000 compounds, 0.47% hits; AID 485273, 2010; in the data active means inhibition above about 45%, passing the limit was not always enough
GSTO1 counter: inhibitors of recombinant GSTO1, primary screen, counter-screen for RBBP9 inhibitor project, biochemical, fluorescence polarization; Glutathione S-transferase omega-1 (Homo sapiens), P78417; activity-based probe fluorescence polarization; inhibition, % at 5.96 µM; 300,000 compounds, 1.1% hits;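 active means inhibition above the campaign mean inhibition plus 3 SD, cut at about 35% in these data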;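 further: 0% = GSTO1-1 with DMSO and 100% = wells lacking GSTO1-1 enzyme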
Rin1-Abl PPI inh: inhibitors of Rin1-Abl protein binding, primary screen, biochemical, TR-FRET; inhibition, % at 7.35 µM; Tyrosine-protein kinase ABL1 (Homo sapiens) + Ras and Rab interactor 1 (Homo sapiens), …; 360,000 compounds, 0.4% hits; in the data active means inhibition above about 5%, passing the limit was not always enough
Apaf1 inhib: inhibitors of human Apaf-1 apoptosome, primary screen, biochemical, DEVD-Rh110 fluorescence, uHTS; Apoptotic protease-activating factor 1 (Homo sapiens), O14727; 330,000 compounds, 0.71% hits; inhibition, % at 20 µM; reconstituted apoptosome caspase-3 activity; AID 489030, 2010; active means inhibition of at least 40% at 20 µM;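 further: plate controls were DMSO wells for no effect and DEVD-CHO caspase inhibitor wells for full effect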
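System: reconstituted apoptosome with Apaf-1, cytochrome c, caspase-9, procaspase-3, dATP; Signal: Rh110 fluorescence intensity; Schedule: 30 min compound preincubation, 50 min activation, room temperature; Reagent: cytochrome c trigger plus (Z-DEVD)2-Rh110 caspase-3 substrate.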
Apaf-1 inh conf2: Apaf-1 inhibitors, single-dose retest, confirmation, biochemical, fluorescence, DEVD-Rh110, 20 µM; AID 504614, 2011; shares compounds with Apaf1 inhib; 1,800 compounds, 25% hits; inhibition, % at 20 µM; reconstituted apoptosome, caspase-3 DEVD-Rh110 fluorescence;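 active means mean inhibition of at least 40% at 20 µM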;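 further: plate controls were DMSO wells for no effect and DEVD-CHO caspase inhibitor control wells for full effect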
Rh110 quench: Rh110 fluorescence interference by putative Apaf-1 inhibitors, confirmation, artefact control for Apaf-1 inhibitor project, biochemical, 20 µM | quenched caspase reaction | shares compounds with Apaf1 inhib | activation (fluorescence interference), % at 20 µM | 1,800 tested, under 10 active;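 active means signal rise of 40% or more at 20 µM, treated as a fluorescence artifact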
Fluor interf inh: fluorescence interference of Apaf-1 inhibitor hits, dose response, artefact control for Apaf-1 inhibitor project; shares compounds with Apaf1 inhib; fluorescence interference counterscreen, Apaf-1 assay format; IC50, µM; 460 tested, under 10 active; AID 588538, 2011; call rule not given here
The depositor's hits bear a star; / = no result shown.

SMILES	UBC9 SUMO inh	PAD4 inh	UBC13 inh	GSTO1 counter	Rin1-Abl PPI inh	Apaf1 inhib	Apaf-1 inh conf2	Rh110 quench	others
O=C1Cc2ccccc2C(=O)N1CCc1ccccc1	22	-21	-25	25	2	79*	95*	5	Fluor interf inh=>100
CC(=O)Nc1ccc(S(=O)(=O)N2CCN(c3ccc(C(C)=O)cc3)CC2)cc1	/	/	/	/	1	/	/	/
N#CC1(C#N)COC23CCCCC2C1(C#N)C(=N)O3 (configuration not stated)	39	8	-8	13	-7	3	/	/
COC(=O)CCC(=O)OC1(C)C(=O)C2=CN(Cc3ccc4c(c3)OCO4)C(c3ccc(OC)cc3)=CC2=C(Br)C1=O (configuration not stated)	/	-23	-44	31	2	18	/	/
C=CCC[C@@H](Cc1ccc(F)cc1)C(=O)OC[C@@H]1CCCN1C(=O)[C@@H](CC=C)CC(=O)N(CCO)Cc1ccccc1	/	-1	4	/	-2	48*	24	17
CC(C)Cn1c(N)c(C(=O)COC(=O)C2CCCCC2)c(=O)n(C)c1=O	-15	-4	4	-5	1	43*	12	6
Cc1[nH]n(-c2ccccc2)c(=O)c1N=Nc1nccs1	3	-1	-207	15	1	73*	35	19
C[C@H]1CN([C@@H](C)CO)S(=O)(=O)c2ccc(Br)cc2O[C@@H]1CN(C)C(=O)CCN1CCCCC1	/	/	/	/	-5	/	/	/
CC1(C)OC(=O)C=C[C@]2(C)[C@H]3CC[C@@]4(C)[C@H](C(=O)O)OC(=O)[C@H]5O[C@]54[C@]3(C)C(=O)C[C@@H]12	/	-2	-2	/	-1	4	/	/
O=C(Nc1ccn(CC(=O)N2CCN(c3ccccn3)CC2)c(=O)n1)OCc1ccccc1	/	2	9	/	6	2	/	/
Cc1ccc(CN2CCC[C@]3(N[C@H](c4ccc(C)cc4)[C@@H]4C(=O)N(Cc5ccccc5)C(=O)[C@@H]43)C2=O)cc1	/	/	/	/	-3	/	/	/
CC(=O)Nc1ccc2nc3ccccc3nc2c1	92*	-3	-28	11	-6	50*	9	2
COc1cccc(-c2nnc(SC(C(=O)c3c[nH]c4ccccc34)c3ccccc3)n2C)c1 (configuration not stated)	-7	3	-6	4	-2	43*	22	8
COc1ccc(-c2cc(C(=O)OC(C)C(=O)Nc3c(C)n(C)n(-c4ccccc4)c3=O)c3ccccc3n2)cc1 (configuration not stated)	8	-2	14	0	-2	20	/	/
O=c1ccc(S(=O)(=O)N2CCCC2)cn1Cc1ccc(Cl)cc1Cl	/	2	8	/	3	1	/	/
O=C(c1ccc([N+](=O)[O-])o1)N(Cc1nnc(-c2ccccc2Cl)o1)C1CC1	/	6	35	/	-1	51*	41*	5	Fluor interf inh=>100
O=P(CCCCCCCCCP(=O)(c1ccccc1)c1ccccc1)(c1ccccc1)c1ccccc1	6	-1	10	-5	1	53*	30	1
COCCNC(=O)C1CCCN(Cc2ccccc2)CC1 (configuration not stated)	/	/	/	/	1	/	/	/
Cc1ccc(S(=O)(=O)N2CCN(c3nc(CN4CCCC4)nc4sc(C)c(C)c34)CC2)cc1	/	0	18	/	-2	48*	29	15
CC(=O)Nc1ccc2c(c1)N(C(=O)CN(C)C)c1ccccc1CC2	19	-3	-11	8	0	43*	22	6
Cc1cccc(C(=O)N2CCN(Cc3nc4sc5c(c4c(=O)[nH]3)CCCC5)CC2)c1	16	-3	12	2	1	11	/	/
Cc1ccc(N2C(=O)CSCC2=O)cc1	5	-1	12	3	-4	2	/	/
COc1ccc(OC)c2c1cc(C(=O)N[C@H](C(=O)N1CCC[C@H]1C(=O)O)C(C)C)n2C	3	-3	-12	11	0	52*	26	4
CN(C)c1cccc2c1c(NC(=O)Nc1ccccc1)nn2C	26	-3	1	13	0	82*	6	7
COc1ccc(-n2nc(C(=O)NCC(=O)NC3CCCC(C)C3C)c3ccccc3c2=O)c(OC)c1 (configuration not stated)	43	-2	2	2	1	55*	62*	3	Fluor interf inh=>100
SMILES	UBC9 SUMO inh	PAD4 inh	UBC13 inh	GSTO1 counter	Rin1-Abl PPI inh	Apaf1 inhib	Apaf-1 inh conf2	Rh110 quench	others
CCC(CO)Oc1cc(NCc2cccnc2)c2ncn(C(C)C)c2c1 (configuration not stated)	/	-2	-10	/	-4	63*	25	-1
Cc1c(Cl)cnc(NC(=O)COC(=O)[C@H](C)NC(=O)c2ccccc2)c1Cl	/	-1	-8	/	4	-3	/	/
O=C1CSc2ccc(C(=O)NCCc3ccc(Cl)cc3Cl)cc2N1	/	-6	-11	/	3	8	/	/
Cc1nc(C(=O)NNC(=O)Nc2ccccc2)cs1	-10	-2	6	-2	0	57*	16	12
Cc1cc(C)cc(NC2=C(N)C(=O)c3ccccc3C2=O)c1	25	13	-54	22	1	74*	21	0
CCCCn1c(NC(C)=O)c(C#N)c2nc3ccccc3nc21	102*	-19	-1	27	-1	84*	26	3
COc1ccc(C2(c3ccc(OC)cc3)NC(=O)N(CC(=O)Nc3ccc(N4CCOCC4)cc3)C2=O)cc1	/	-1	-6	4	-1	41*	28	2
COC(=O)[C@@H](Cc1ccccc1)NC(=O)Cn1cc(C)c(=O)[nH]c1=O	/	/	/	/	1	/	/	/
CCCN(C(=O)Cc1coc2cc(OC)ccc12)C1CCS(=O)(=O)C1 (configuration not stated)	/	1	13	/	2	-12	/	/
CSc1ccccc1NC(=O)CN1C(=O)C2CC=CCC2C1=O (configuration not stated)	/	/	4	/	3	-2	/	/
CN(CCOc1ccc(Cl)cc1)C(=O)c1cccc(S(=O)(=O)N2CCN(c3ccc(F)cc3)CC2)c1	/	/	/	/	3	/	/	/
